Data published in ChEMBL document CHEMBL4152234, “Aminobenzothiazole derivatives stabilize the thermolabile p53 cancer mutant Y220C and show anticancer activity in p53-Y220C cell lines” (Eur J Med Chem, 2018).
Activity calls are given as the source filed them. The calls are words filed in the database; no cut-off is given here.

Assays:
[1] = tested on: Cellular tumor antigen p53 (Homo sapiens), P04637 [Y220C]; test: Activation of p53 Y220C mutant in human NUGC3 cells assessed as change in ATM mRNA level at 60 uM after 18 hrs by RT-PCR method relative to control; assay type: cell-based
Procedure, shortened: (§1)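 p53 signalling qPCR array covering 84 genes. Cells were exposed for 18 h, with 0.5% DMSO in both compound and control samples. Total RNA was extracted and purified. Fold-changes were calculated by ΔΔCt using β2-microglobulin (B2M) as the housekeeping gene. Two independent biological replicates were run per cell line.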

[2] = tested on: Cellular tumor antigen p53 (Homo sapiens), P04637 [Y220C]; test: Activation of p53 Y220C mutant in human NUGC3 cells assessed as change in BRCA1 mRNA level at 60 uM after 18 hrs by RT-PCR method relative to control; assay type: cell-based; procedure, shortened: as §1
[3] = tested on: Cellular tumor antigen p53 (Homo sapiens), P04637 [Y220C]; test: Activation of p53 Y220C mutant in human NUGC3 cells assessed as change in CHEK1 mRNA level at 60 uM after 18 hrs by RT-PCR method relative to control; assay type: cell-based; procedure, shortened: as §1
[4] = tested on: Cellular tumor antigen p53 (Homo sapiens), P04637 [Y220C]; test: Activation of p53 Y220C mutant in human NUGC3 cells assessed as change in MSH2 mRNA level at 60 uM after 18 hrs by RT-PCR method relative to control; assay type: cell-based
Procedure, shortened: (§2)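 p53 signalling qPCR array covering 84 p53 pathway genes. Cells were exposed for 18 h, and compound and control wells both held 0.5% DMSO. Total RNA was extracted and purified. Fold-changes were calculated by the ΔΔCt method against the untreated sample, with β2-microglobulin (B2M) as the housekeeping gene. Each cell line was run in two independent biological replicates.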

[5] = tested on: Cellular tumor antigen p53 (Homo sapiens), P04637 [Y220C]; test: Activation of p53 Y220C mutant in human NUGC3 cells assessed as change in FAS mRNA level at 60 uM after 18 hrs by RT-PCR method relative to control; assay type: cell-based; procedure, shortened: as §1
[6] = tested on: Cellular tumor antigen p53 (Homo sapiens), P04637 [Y220C]; test: Activation of p53 Y220C mutant in human NUGC3 cells assessed as change in TNFRSF10B mRNA level at 60 uM after 18 hrs by RT-PCR method relative to control; assay type: cell-based; procedure, shortened: as §2
[7] = tested on: Cellular tumor antigen p53 (Homo sapiens), P04637 [Y220C]; test: Activation of p53 Y220C mutant in human NUGC3 cells assessed as change in SESN2 mRNA level at 60 uM after 18 hrs by RT-PCR method relative to control; assay type: cell-based; procedure, shortened: as §2
[8] = tested on: Cellular tumor antigen p53 (Homo sapiens), P04637 [Y220C]; test: Activation of p53 Y220C mutant in human NUGC3 cells assessed as change in MLH1 mRNA level at 60 uM after 18 hrs by RT-PCR method relative to control; assay type: cell-based; procedure, shortened: as §2
[9] = tested on: Cellular tumor antigen p53 (Homo sapiens), P04637 [Y220C]; test: Activation of p53 Y220C mutant in human NUGC3 cells assessed as change in CASP2 mRNA level at 60 uM after 18 hrs by RT-PCR method relative to control; assay type: cell-based; procedure, shortened: as §1
[10] = tested on: Cellular tumor antigen p53 (Homo sapiens), P04637 [Y220C]; test: Activation of p53 Y220C mutant in human NUGC3 cells assessed as change in CDK4 mRNA level at 60 uM after 18 hrs by RT-PCR method relative to control; assay type: cell-based; procedure, shortened: as §1
[11] = tested on: Cellular tumor antigen p53 (Homo sapiens), P04637 [Y220C]; test: Activation of p53 Y220C mutant in human NUGC3 cells assessed as change in BRCA2 mRNA level at 60 uM after 18 hrs by RT-PCR method relative to control; assay type: cell-based; procedure, shortened: as §1
[12] = tested on: Cellular tumor antigen p53 (Homo sapiens), P04637 [Y220C]; test: Activation of p53 Y220C mutant in human NUGC3 cells assessed as change in JUN mRNA level at 60 uM after 18 hrs by RT-PCR method relative to control; assay type: cell-based; procedure, shortened: as §2
[13] = molecular target: T1, Cellular tumor antigen p53 (Homo sapiens, UniProt P04637); test: Activation of p53 in human NUGC4 cells assessed as change in ATM mRNA level at 60 uM after 18 hrs by RT-PCR method relative to control; assay type: cell-based; conditions: read-out: FC; procedure, shortened: as §2
[14] = molecular target: T1, Cellular tumor antigen p53; test: Activation of p53 in human NUGC4 cells assessed as change in CASP9 mRNA level at 60 uM after 18 hrs by RT-PCR method relative to control; assay type: cell-based; conditions: read-out: FC
Procedure, shortened: (§3)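 p53 signaling qPCR array of 84 p53-pathway genes. Cells were treated in 6-well plates for 18 h with 0.5% DMSO in compound and control samples. Total RNA was extracted and fold-changes were obtained by the ΔΔCt method against untreated control, with β2-microglobulin (B2M) as housekeeping gene. Two independent biological replicates per cell line.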

[15] = molecular target: T1, Cellular tumor antigen p53; test: Activation of p53 in human NUGC4 cells assessed as change in EI24 mRNA level at 60 uM after 18 hrs by RT-PCR method relative to control; assay type: cell-based; conditions: read-out: FC; procedure, shortened: as §3
[16] = molecular target: T1, Cellular tumor antigen p53; test: Activation of p53 in human NUGC4 cells assessed as change in EGFR mRNA level at 60 uM after 18 hrs by RT-PCR method relative to control; assay type: cell-based; conditions: read-out: FC; procedure, shortened: as §3
[17] = molecular target: T1, Cellular tumor antigen p53; test: Activation of p53 in human NUGC4 cells assessed as change in RPRM mRNA level at 60 uM after 18 hrs by RT-PCR method relative to control; assay type: cell-based; conditions: read-out: FC
[18] = molecular target: T1, Cellular tumor antigen p53; test: Activation of p53 in human NUGC4 cells assessed as change in DNMT1 mRNA level at 60 uM after 18 hrs by RT-PCR method relative to control; assay type: cell-based; conditions: read-out: FC; procedure, shortened: as §3
[19] = molecular target: T1, Cellular tumor antigen p53; test: Activation of p53 in human NUGC4 cells assessed as change in BID mRNA level at 60 uM after 18 hrs by RT-PCR method relative to control; assay type: cell-based; conditions: read-out: FC; procedure, shortened: as §2
[20] = molecular target: T1, Cellular tumor antigen p53; test: Activation of p53 in human NUGC4 cells assessed as change in TRAF2 mRNA level at 60 uM after 18 hrs by RT-PCR method relative to control; assay type: cell-based; conditions: read-out: FC
[21] = molecular target: T1, Cellular tumor antigen p53; test: Activation of p53 in human NUGC4 cells assessed as change in BAI1 mRNA level at 60 uM after 18 hrs by RT-PCR method relative to control; assay type: cell-based; conditions: read-out: FC; procedure, shortened: as §2
[22] = molecular target: T1, Cellular tumor antigen p53; test: Activation of p53 in human NUGC4 cells assessed as change in CDK1 mRNA level at 60 uM after 18 hrs by RT-PCR method relative to control; assay type: cell-based; conditions: read-out: FC; procedure, shortened: as §3
[23] = molecular target: T1, Cellular tumor antigen p53; test: Activation of p53 in human NUGC4 cells assessed as change in IL6 mRNA level at 60 uM after 18 hrs by RT-PCR method relative to control; assay type: cell-based; conditions: read-out: FC; procedure, shortened: as §3
[24] = molecular target: T1, Cellular tumor antigen p53; test: Activation of p53 in human NUGC4 cells assessed as change in PTEN mRNA level at 60 uM after 18 hrs by RT-PCR method relative to control; assay type: cell-based; conditions: read-out: FC
[25] = molecular target: T1, Cellular tumor antigen p53; test: Activation of p53 in human NUGC4 cells assessed as change in JUN mRNA level at 60 uM after 18 hrs by RT-PCR method relative to control; assay type: cell-based; conditions: read-out: FC; procedure, shortened: as §3
[26] = tested on: Cellular tumor antigen p53 (Homo sapiens), P04637 [Y220C]; test: Activation of p53 Y220C mutant in human HuH7 cells assessed as increase in BBC3 mRNA level at 30 uM after 18 hrs by RT-PCR method; assay type: cell-based
Procedure, shortened: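 Real-time PCR. Cells were treated for 18 h, with 0.5% DMSO in both compound and control samples. Relative mRNA levels were quantified by the ΔΔCt method as fold-change against the untreated sample. Each sample was measured in triplicate, and data are given as mean ± SEM with an unpaired t-test.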

[27] = tested on: Huh-7; test: Upregulation of MDM2 mRNA level in p53 Y220C mutant knockout human HuH7 cells at 30 uM after 18 hrs by RT-PCR method; assay type: functional, cell-based
[28] = tested on: Huh-7; test: Upregulation of NOXA mRNA level in p53 Y220C mutant knockout human HuH7 cells at 30 uM after 18 hrs by RT-PCR method; assay type: functional, cell-based

- fold change (FC) [1]: 0.9
- fold change (FC) [2]: 0.6
- fold change (FC) [3]: 1.2
- fold change (FC) [4]: 5.3
- fold change (FC) [5]: 2.6
- fold change (FC) [6]: 1.8
- fold change (FC) [7]: 0.7
- fold change (FC) [8]: 5.4
- fold change (FC) [9]: 1.1
- fold change (FC) [10]: 1.3
- fold change (FC) [11]: 0.9
- fold change (FC) [12]: 0.9
- fold induction at 60 µM [13]: 1
- fold induction at 60 µM [14]: 1
- fold induction at 60 µM [15]: 0.8
- fold induction at 60 µM [16]: 1
- fold induction at 60 µM [17]: 7.9
- fold induction at 60 µM [18]: 0.8
- fold induction at 60 µM [19]: 0.7
- fold induction at 60 µM [20]: 0.8
- fold induction at 60 µM [21]: 2.9
- fold induction at 60 µM [22]: 0.8
- fold induction at 60 µM [23]: 7.9
- fold induction at 60 µM [24]: 1
- fold induction at 60 µM [25]: 0.7
- Activity [26]: Active
Structure (SMILES): CCNC(=O)c1c(O)c(I)c(-n2cccc2)c2sc(N(CC)CC)nc12
- Activity [27]: inactive
- Activity [28]: inactive
